We go through 4 compounds from ChEMBL document CHEMBL1124186, “Synthesis and evaluation of tylosin-related macrolides modified at the aldehyde function: a new series of orally effective antibiotics” (1988).

≈ marks a conversion by molar mass, not a printed value.

In experiment [1] the test system is Streptococcus pneumoniae. Put plainly: In vitro antimicrobial activity against Streptococcus pneumoniae. It is filed as functional.
Experiment [2] concerns Streptococcus pyogenes. The experiment in a line: In vivo effective dose against experimental infections in rodent caused by Streptococcus pyogenes C203 when administered orally. The settings on record: po. It is filed as functional.
The test system of experiment [3] is Staphylococcus aureus. Put plainly: In vitro antimicrobial activity against Staphylococcus aureus X1. It is filed as functional.
In experiment [4] the test system is Streptococcus pneumoniae. The experiment in a line: In vivo effective dose against experimental infections in mice Streptococcus pneumoniae park when administered orally. Conditions: po. It is filed as functional.
Experiment [5] has as its system Streptococcus pyogenes. Put plainly: In vitro antimicrobial activity against Streptococcus pyogenes C203. The format is functional.
The test system of experiment [6] is Staphylococcus epidermidis. Put plainly: In vitro antimicrobial activity against Staphylococcus epidermidis EPI1. It is filed as functional.
In experiment [7] the test system is Haemophilus influenzae. Put plainly: In vitro antimicrobial activity against Haemophilus influenzae. The format is functional.
Experiment [8] concerns Streptococcus pyogenes. Put plainly: In vivo effective dose against experimental infections in rodent caused by Streptococcus pyogenes C203 when administered sc. It is filed as functional.
Experiment [9] concerns Enterococcus faecium. The experiment in a line: In vitro antimicrobial activity against Streptococcus faecium X66. The format is functional, streptococcus fae-cium.
Experiment [10] has as its system Streptococcus pneumoniae. Put plainly: In vivo effective dose against experimental infections in mice Streptococcus pneumoniae park when administered sc. The format is functional.
The test system of experiment [11] is Mus musculus. The experiment in a line: Peripheral plasma levels in mice after oral administration of 100 mg/kg dose for 0.25 hr. The format is functional, organism-based. Also noted: dose 100 mg/kg. In a few lines:
(§1)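 Mice were given the compound orally and sampled for peripheral plasma at each time point. Plasma was assayed microbiologically against Micrococcus luteus seeded in Antibiotic Medium 1. Inhibition zone sizes were read, and concentrations were calculated from each compound's own standard curve. Each value is the mean of five mice per time point.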

The test system of experiment [12] is Clostridioides difficile. The experiment in a line: In vitro antimicrobial activity against anaerobic bacteria Clostridium difficile 2994. The format is functional.
In experiment [13] the test system is Cutibacterium acnes. Put plainly: In vitro antimicrobial activity against anaerobic bacteria propionibacterium acnes 79. The format is functional.
Experiment [14] relates to Peptoniphilus asaccharolyticus. Put plainly: In vitro antimicrobial activity against anaerobic bacteria peptococcus asaccharolyticus 1302. It is filed as functional.
Experiment [15] concerns Mus musculus. Put plainly: Peripheral plasma levels in mice after oral administration of 100 mg/kg dose for 2 hr. Also noted: dose 100 mg/kg. It is filed as functional, organism-based. In a few lines:
as §1

The test system of experiment [16] is Prevotella melaninogenica. Put plainly: In vitro antimicrobial activity against anaerobic bacteria bacteroides melaninogenicus 1856,. The format is functional.
Experiment [17] has as its system Mus musculus. Put plainly: Peripheral plasma levels in mice after oral administration of 50 mg/kg dose for 1 hr. The format is functional, organism-based. Also noted: dose 50 mg/kg. In a few lines: as §1
The test system of experiment [18] is Mus musculus. Put plainly: Peripheral plasma levels in mice after oral administration of 50 mg/kg dose for 2 hr. Further details: dose 50 mg/kg. It is filed as functional, organism-based. In a few lines: as §1
Experiment [19] has as its system Collinsella aerofaciens. The experiment in a line: In vitro antimicrobial activity against anaerobic bacteria eubacterium aerofaciens 1235. It is filed as functional.
The subject of experiment [20] is Bacteroides fragilis. Put plainly: In vitro antimicrobial activity against anaerobic bacteria bacteroides fragilis 1936B,. The format is functional.
Experiment [21] has as its system Bacteroides fragilis. Put plainly: In vitro antimicrobial activity against anaerobic bacteria bacteroides fragilis 1877. It is filed as functional.
For experiment [22], the system named is Mus musculus. The experiment in a line: Peripheral plasma levels in mice after oral administration of 100 mg/kg dose for 4 hr. The format is functional, organism-based. Further details: dose 100 mg/kg. The procedure, abridged: as §1
Experiment [23] relates to Fusobacterium. Put plainly: In vitro antimicrobial activity against anaerobic bacteria fusobacterium symbiosum 1470. The format is functional.
The subject of experiment [24] is Clostridium septicum. The experiment in a line: In vitro antimicrobial activity against anaerobic bacteria clostridium septicum 1128. The format is functional.
Experiment [25] deals with Mus musculus. Put plainly: Peripheral plasma levels in mice after oral administration of 100 mg/kg dose for 0.5 hr. The format is functional, organism-based. Also noted: dose 100 mg/kg. The procedure, abridged:
as §1

The subject of experiment [26] is Anaerococcus prevotii. The experiment in a line: In vitro antimicrobial activity against anaerobic bacteria peptococcus prevoti 1281. The format is functional.
The test system of experiment [27] is Bacteroides thetaiotaomicron. The experiment in a line: In vitro antimicrobial activity against anaerobic bacteria bacteroides thetaiotaomicron 1438. The format is functional.
Experiment [28] can be described thus: In vitro antimicrobial activity against anaerobic bacteria peptostreptococcus intermedius 1264. The format is functional.
Experiment [29] relates to Peptostreptococcus anaerobius. Put plainly: In vitro antimicrobial activity against anaerobic bacteria eubacterium peptostreptococcus anaerobius 1428,. The format is functional.
For experiment [30], the system named is Mus musculus. Put plainly: Peripheral plasma levels in mice after oral administration of 50 mg/kg dose for 0.5 hr. It is filed as functional, organism-based. Also noted: dose 50 mg/kg. The procedure, abridged: as §1
For experiment [31], the system named is Eikenella corrodens. The experiment in a line: In vitro antimicrobial activity against anaerobic bacteria bacteroides corrodens 1874. The format is functional.
The test system of experiment [32] is Chlamydia trachomatis. The experiment in a line: In vitro antimicrobial activity against chlamydia trachomatis. It is filed as functional.
The subject of experiment [33] is Fusobacterium necrophorum. Put plainly: In vitro antimicrobial activity against anaerobic bacteria usobacterium necrophorum 6054A. The format is functional.
The test system of experiment [34] is Clostridium perfringens. Put plainly: In vitro antimicrobial activity against anaerobic bacteria clostridium perfringens 81,. The format is functional.
For experiment [35], the system named is Prevotella melaninogenica. The experiment in a line: In vitro antimicrobial activity against anaerobic bacteria bacteroides melaninogenicus 2736. The format is functional.
Experiment [36] relates to Phocaeicola vulgatus. Put plainly: In vitro antimicrobial activity against anaerobic bacteria bacteroides vulgatus 1211. The format is functional.
Experiment [37] relates to Bacteroides fragilis. The experiment in a line: In vitro antimicrobial activity against anaerobic bacteria bacteroides fragilis 111. It is filed as functional.
The subject of experiment [38] is Mus musculus. Put plainly: Peripheral plasma levels in mice after oral administration of 50 mg/kg dose for 0.25 hr. It is filed as functional, organism-based. Further details: dose 50 mg/kg. The procedure, abridged:
as §1

The test system of experiment [39] is Mus musculus. Put plainly: Peripheral plasma levels in mice after oral administration of 100 mg/kg dose for 1 hr. Further details: dose 100 mg/kg. The format is functional, organism-based. The procedure, abridged:
as §1

Experiment [40] has as its system Streptococcus pyogenes. The experiment in a line: Activity against Streptococcus pyogenes C203 when administered sc. It is filed as functional. In a few lines:
(§2)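 Mouse protection test: infected mice were dosed twice, at 1 and 5 h postinfection, either subcutaneously or orally. […] The result is expressed as ED50 in mg/kg × 2.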

Experiment [41] concerns Streptococcus pyogenes. The experiment in a line: Antimicrobial activity against Streptococcus pyogenes C203. It is filed as functional.
Experiment [42] concerns Streptococcus pyogenes. Put plainly: Activity against Streptococcus pyogenes C203 when administered orally. The format is functional. The settings on record: po. In a few lines:
as §2

In the case of `CC[C@H]1OC(=O)C[C@@H](O)[C@H](C)[C@@H](O[C@@H]2O[C@H](C)[C@@H](O)[C@H](N(C)C)[C@H]2O)[C@@H](CCOc2ccc(Oc3ccccc3)cc2)C[C@@H](C)C(=O)/C=C/C(C)=C/[C@@H]1CO[C@@H]1O[C@H](C)[C@@H](O)[C@@H](OC)[C@H]1OC`, the MIC turned out to be 0.25 µg/mL (≈ 0.265 µM) in experiment [1]; 0.5 µg/mL (≈ 0.531 µM) in experiment [3]; 0.25 µg/mL (≈ 0.265 µM) in experiment [5]; 0.5 µg/mL (≈ 0.531 µM) in experiment [6]; 16 µg/mL (≈ 17 µM) in experiment [7]; 0.5 µg/mL (≈ 0.531 µM) in experiment [9]. For the same compound, the ED50 (commonly the midpoint of the dose-response relation) in experiment [2] is 29 mg/kg; in [4], 38 mg/kg; in experiment [8], > 10 mg/kg; in experiment [10], > 20 mg/kg.

As to `CC[C@H]1OC(=O)C[C@@H](O)[C@H](C)[C@@H](O[C@@H]2O[C@H](C)[C@@H](O[C@H]3C[C@@](C)(O)[C@@H](O)[C@H](C)O3)[C@H](N(C)C)[C@H]2O)[C@@H](CCCl)C[C@@H](C)C(=O)/C=C/C(C)=C/[C@@H]1CO[C@@H]1O[C@H](C)[C@@H](O)[C@@H](OC)[C@H]1OC`, the Concentration in [11] is 10 µg/mL; in experiment [15], 1.3 µg/mL; in experiment [17] it was 0.9 µg/mL; in experiment [18], 0.5 µg/mL; in experiment [22] it was 0.4 µg/mL; in experiment [25], 8.8 µg/mL. Also, the Concentration came to 1.9 µg/mL in experiment [30], 1.9 µg/mL in [38] and 3 µg/mL in [39]. Also, the MIC was < 0.5 µg/mL in experiment [12]; > 128 µg/mL in experiment [13]; 32 µg/mL (≈ 34.2 µM) in experiment [14]; 32 µg/mL (≈ 34.2 µM) in experiment [1]; 2 µg/mL (≈ 2.14 µM) in [16]; 1 µg/mL (≈ 1.07 µM) in experiment [3]. The MIC in experiment [19] was 64 µg/mL (≈ 68.3 µM); in [20], 4 µg/mL (≈ 4.27 µM); in experiment [21], 4 µg/mL (≈ 4.27 µM); in experiment [5] it was 2 µg/mL (≈ 2.14 µM); in experiment [6] it was 1 µg/mL (≈ 1.07 µM); in experiment [7], > 128 µg/mL. Also, the MIC in experiment [23] was 4 µg/mL (≈ 4.27 µM); in experiment [24] it was < 0.5 µg/mL; in [26], 8 µg/mL (≈ 8.54 µM); in experiment [27], 2 µg/mL (≈ 2.14 µM); in [28] it was 64 µg/mL (≈ 68.3 µM); in [29] it was 4 µg/mL (≈ 4.27 µM). The MIC was > 128 µg/mL in experiment [9]; 4 µg/mL (≈ 4.27 µM) in experiment [31]; 1 µg/mL (≈ 1.07 µM) in experiment [32]; > 128 µg/mL in experiment [33]; < 0.5 µg/mL in experiment [34]; 2 µg/mL (≈ 2.14 µM) in experiment [35]. The MIC stood at 1 µg/mL (≈ 1.07 µM) in [36] and 8 µg/mL (≈ 8.54 µM) in experiment [37]. In addition, the ED50 in [8] was > 6.3 mg/kg.

In the case of `CC[C@H]1OC(=O)C[C@@H](O)[C@H](C)[C@@H](O[C@@H]2O[C@H](C)[C@@H](O[C@H]3C[C@@](C)(O)[C@@H](O)[C@H](C)O3)[C@H](N(C)C)[C@H]2OC(C)=O)[C@@H](CCOc2ccccc2)C[C@@H](C)C(=O)/C=C/C(C)=C/[C@@H]1CO[C@@H]1O[C@H](C)[C@@H](O)[C@@H](OC)[C@H]1OC`, the ED50 is > 10 mg/kg in experiment [40] and 76.5 mg/kg in [42]. This compound came in with an MIC in experiment [41] of 4 µg/mL (≈ 3.86 µM).

`CC[C@H]1OC(=O)C[C@@H](O)[C@H](C)[C@@H](O[C@@H]2O[C@H](C)[C@@H](O)[C@H](N(C)C)[C@H]2O)[C@@H](CCOc2cccc(Oc3ccccc3)c2)C[C@@H](C)C(=O)/C=C/C(C)=C/[C@@H]1CO[C@@H]1O[C@H](C)[C@@H](O)[C@@H](OC)[C@H]1OC`: the MIC in experiment [1] was determined as 0.25 µg/mL (≈ 0.265 µM); in experiment [3] it was 0.5 µg/mL (≈ 0.531 µM); in [5], 0.25 µg/mL (≈ 0.265 µM); in experiment [6], 0.5 µg/mL (≈ 0.531 µM); in [7] it was 16 µg/mL (≈ 17 µM); in [9], 0.5 µg/mL (≈ 0.531 µM). The ED50 in [2] is 35 mg/kg; in experiment [4] it was 46 mg/kg; in experiment [8] it was > 10 mg/kg; in [10], > 20 mg/kg.
